According to ChEMBL document CHEMBL4145468, “Synthesis and biological evaluation of new steroidal pyridines as potential anti-prostate cancer agents” (Eur J Med Chem, 2018):
The source made the active and inactive calls. The calls are words filed in the database; no cut-off is given here.

Key:
PC-3 [1] = experiment: Induction of apoptosis in human PC3 cells assessed as formation of apoptotic bodies at 0.5 to 2 uM after 48 hrs by Hoechst 33258 staining-based fluorescence microscopic analysis; assay type: functional, cell-based
Method in brief: (§1)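 PC-3 cells, 3×10^5/well, grown 48 h, then treated with compound at varying concentrations 48 h. Methanol-fixed ~20 min, stained with 5 ug/mL Hoechst-33258 in PBS with 0.5% Triton X-100 in dark ≥30 min; nuclear condensation/fragmentation scored by UV fluorescence microscopy.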

PC-3 [2] = experiment: Induction of apoptosis in human PC3 cells assessed as viable cells at 2 uM after 48 hrs by AnnexinV-FITC/propidium iodide staining-based flow cytometric analysis (reference value: 99.1%); assay type: functional; details: PC-3, 48 h, read-out: Activity
PC-3 [3] = experiment: Cell cycle arrest in human PC3 cells assessed as accumulation of cells at G2 phase at 2 uM after 48 hrs by RNase/propidium iodide staining-based flow cytometric analysis (reference value: 7.17%); assay type: functional
PC-3 [4] = experiment: Antimigratory activity in human PC3 cells assessed as decrease in vimentin at 0.5 to 2 uM after 48 hrs by Western blot analysis; assay type: functional, cell-based
Method in brief: (§2)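 PC-3 cells treated 48 h with compound at several concentrations, lysed in NP-40/SDS/deoxycholate buffer with PMSF. Equal lysate amounts resolved by SDS-PAGE, transferred to nitrocellulose, blocked in 5% milk 2 h, primary antibody overnight at 4 °C, HRP secondary, ECL detection; GAPDH as loading control.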

PC-3 [5] = experiment: Induction of apoptosis in human PC3 cells assessed as necrotic cells at 2 uM after 48 hrs by AnnexinV-FITC/propidium iodide staining-based flow cytometric analysis (reference value: 0.5%); assay type: functional
PC-3 [6] = experiment: Cell cycle arrest in human PC3 cells assessed as accumulation of cells at G2 phase at 1 uM after 48 hrs by RNase/propidium iodide staining-based flow cytometric analysis (reference value: 7.17%); assay type: functional
PC-3 [7] = experiment: Induction of apoptosis in human PC3 cells assessed as late apoptotic cells at 0.5 uM after 48 hrs by AnnexinV-FITC/propidium iodide staining-based flow cytometric analysis (reference value: 0.1%); assay type: functional
PC-3 [8] = experiment: Induction of apoptosis in human PC3 cells assessed as cell rounding at 0.5 to 2 uM after 48 hrs by Hoechst 33258 staining-based fluorescence microscopic analysis; assay type: functional; method in brief: as §1
PC-3 [9] = experiment: Induction of apoptosis in human PC3 cells assessed as increase in cleaved PARP after 48 hrs by Western blot analysis; assay type: functional, cell-based; method in brief: as §2
PC-3 [10] = experiment: Antimigratory activity in human PC3 cells after 48 hrs by wound-healing assay; assay type: functional, cell-based
Method in brief: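 PC-3 cells seeded at 3×10^5/well, grown to 80–90% confluence, monolayer scratched with pipette tip, washed, then exposed to compound (0, 0.5, 1.0, 2.0 μM) for 48 h. Wound photographed by inverted microscopy. At least three experiments.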

ECa-109 cell line = experiment: Antiproliferative activity against human EC109 cells after 72 hrs by MTT assay; assay type: functional, cell-based; details: ECa-109, 72 h
Method in brief: (§3)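 Exponentially growing cells, 4×10^3/well, attached 24 h, then medium replaced with fresh medium holding graded compound concentrations for 72 h. MTT (5 mg/mL stock) added for 4 h, formazan dissolved in DMSO, absorbance at 570 nm; IC50 calculated from dose-response data.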

PC-3 [11] = experiment: Induction of apoptosis in human PC3 cells assessed as late apoptotic cells at 2 uM after 48 hrs by AnnexinV-FITC/propidium iodide staining-based flow cytometric analysis (reference value: 0.1%); assay type: functional
PC-3 [12] = experiment: Induction of apoptosis in human PC3 cells assessed as necrotic cells at 1 uM after 48 hrs by AnnexinV-FITC/propidium iodide staining-based flow cytometric analysis (reference value: 0.5%); assay type: functional
PC-3 [13] = experiment: Cell cycle arrest in human PC3 cells assessed as accumulation of cells at S phase at 1 uM after 48 hrs by RNase/propidium iodide staining-based flow cytometric analysis (reference value: 30.89%); assay type: functional
PC-3 [14] = experiment: Cell cycle arrest in human PC3 cells assessed as accumulation of cells at G1 phase at 1 uM after 48 hrs by RNase/propidium iodide staining-based flow cytometric analysis (reference value: 61.95%); assay type: functional
PC-3 [15] = experiment: Antiproliferative activity against human PC3 cells after 72 hrs by MTT assay; assay type: functional, cell-based; details: PC-3, 72 h; method in brief: as §3
PC-3 [16] = experiment: Induction of apoptosis in human PC3 cells assessed as increase in caspase-9 activation after 48 hrs by Western blot analysis; assay type: functional, cell-based; method in brief: as §2
PC-3 [17] = experiment: Antimigratory activity in human PC3 cells assessed as increase in E-cadherin at 0.5 to 2 uM after 48 hrs by Western blot analysis; assay type: functional, cell-based; method in brief: as §2
PC-3 [18] = experiment: Antimigratory activity in human PC3 cells after 24 hrs by transwell assay
PC-3 [19] = experiment: Induction of apoptosis in human PC3 cells assessed as early apoptotic cells at 1 uM after 48 hrs by AnnexinV-FITC/propidium iodide staining-based flow cytometric analysis (reference value: 0.3%); assay type: functional
PC-3 [20] = experiment: Induction of apoptosis in human PC3 cells assessed as chromatin shrinkage at 0.5 to 2 uM after 48 hrs by Hoechst 33258 staining-based fluorescence microscopic analysis; assay type: functional, cell-based; method in brief: as §1
PC-3 [21] = experiment: Cell cycle arrest in human PC3 cells assessed as accumulation of cells at S phase at 0.5 uM after 48 hrs by RNase/propidium iodide staining-based flow cytometric analysis (reference value: 30.89%); assay type: functional
PC-3 [22] = experiment: Induction of apoptosis in human PC3 cells after 48 hrs by AnnexinV-FITC/propidium iodide staining-based flow cytometric analysis; assay type: functional, cell-based
PC-3 [23] = experiment: Induction of apoptosis in human PC3 cells assessed as early apoptotic cells at 2 uM after 48 hrs by AnnexinV-FITC/propidium iodide staining-based flow cytometric analysis (reference value: 0.3%); assay type: functional
PC-3 [24] = experiment: Cell cycle arrest in human PC3 cells assessed as accumulation of cells at G1 phase at 2 uM after 48 hrs by RNase/propidium iodide staining-based flow cytometric analysis (reference value: 61.95%); assay type: functional
PC-3 [25] = experiment: Cell cycle arrest in human PC3 cells assessed as accumulation of cells at G1 phase at 0.5 uM after 48 hrs by RNase/propidium iodide staining-based flow cytometric analysis (reference value: 61.95%); assay type: functional
PC-3 [26] = experiment: Cell cycle arrest in human PC3 cells assessed as accumulation of cells at G2 phase at 0.5 uM after 48 hrs by RNase/propidium iodide staining-based flow cytometric analysis (reference value: 7.17%); assay type: functional
PC-3 [27] = experiment: Induction of apoptosis in human PC3 cells assessed as viable cells at 0.5 uM after 48 hrs by AnnexinV-FITC/propidium iodide staining-based flow cytometric analysis (reference value: 99.1%); assay type: functional; details: PC-3, 48 h, read-out: Activity
PC-3 [28] = experiment: Antimigratory activity in human PC3 cells assessed as increase in occludin at 0.5 to 2 uM after 48 hrs by Western blot analysis; assay type: functional, cell-based; method in brief: as §2
LNCaP = experiment: Antiproliferative activity against human LNCAP cells after 72 hrs by MTT assay; assay type: functional, cell-based; method in brief: as §3
PC-3 [29] = experiment: Antimigratory activity in human PC3 cells assessed as decrease in N-Cadherin at 0.5 to 2 uM after 48 hrs by Western blot analysis; assay type: functional, cell-based; method in brief: as §2
PC-3 [30] = experiment: Inhibition of colony formation in human PC3 cells at 0.5 to 2 uM after 7 days by crystal violet staining-based assay; assay type: functional, cell-based
Method in brief: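 About 2000 PC-3 cells/well seeded, after 24 h medium replaced with compound-containing medium for 7 days. Colonies PBS-washed, fixed in 4% paraformaldehyde 30 min, crystal violet stained 30 min, destained with PBS before evaluation. Repeated three times.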

PC-3 [31] = experiment: Induction of apoptosis in human PC3 cells assessed as necrotic cells at 0.5 uM after 48 hrs by AnnexinV-FITC/propidium iodide staining-based flow cytometric analysis (reference value: 0.5%); assay type: functional
MGC-803 = experiment: Antiproliferative activity against human MGC803 cells after 72 hrs by MTT assay; assay type: functional, cell-based; details: MGC-803, 72 h; method in brief: as §3
PC-3 [32] = experiment: Cell cycle arrest in human PC3 cells assessed as accumulation of cells at S phase at 2 uM after 48 hrs by RNase/propidium iodide staining-based flow cytometric analysis (reference value: 30.89%); assay type: functional
PC-3 [33] = experiment: Anti-invasive activity in human PC3 cells after 48 hrs by matrigel-coated transwell assay; assay type: functional, cell-based
PC-3 [34] = experiment: Induction of apoptosis in human PC3 cells assessed as early apoptotic cells at 0.5 uM after 48 hrs by AnnexinV-FITC/propidium iodide staining-based flow cytometric analysis (reference value: 0.3%); assay type: functional
PC-3 [35] = experiment: Induction of apoptosis in human PC3 cells assessed as increase in caspase-3 activation after 48 hrs by Western blot analysis; assay type: functional, cell-based; method in brief: as §2
PC-3 [36] = experiment: Induction of apoptosis in human PC3 cells assessed as late apoptotic cells at 1 uM after 48 hrs by AnnexinV-FITC/propidium iodide staining-based flow cytometric analysis (reference value: 0.1%); assay type: functional
PC-3 [37] = experiment: Induction of apoptosis in human PC3 cells assessed as viable cells at 1 uM after 48 hrs by AnnexinV-FITC/propidium iodide staining-based flow cytometric analysis (reference value: 99.1%); assay type: functional; details: PC-3, 48 h, read-out: Activity
GES1 = experiment: Antiproliferative activity against human GES-1 cells after 72 hrs by MTT assay; assay type: cell-based; details: GES1, 72 h; method in brief: as §3

Q: Which results are given for CCOc1cc(-c2cccnc2)cc([C@H]2CC[C@H]3[C@@H]4CC=C5C[C@@H](O)CC[C@]5(C)[C@H]4CC[C@]23C)n1?
A: Activity (PC-3 [1]): Active; viability at 2 µM (PC-3 [2]): 73.3%; Activity (PC-3 [3]): 10.87%; Activity (PC-3 [4]): Active; Activity (PC-3 [5]): 4.6%; Activity (PC-3 [6]): 11.09%; Activity (PC-3 [7]): 2.6%; Activity (PC-3 [8]): Active; Activity (PC-3 [9]): Dose-dependent effect; Activity (PC-3 [10]): Dose-dependent effect; IC50 (ECa-109 cell line): 5.32 µM; Activity (PC-3 [11]): 14.9%; Activity (PC-3 [12]): 2.5%; Activity (PC-3 [13]): 33.48%; Activity (PC-3 [14]): 55.44%; IC50 (PC-3 [15]): 1.55 µM; Activity (PC-3 [16]): Dose-dependent effect; Activity (PC-3 [17]): Active; Activity (PC-3 [18]): Dose-dependent effect; Activity (PC-3 [19]): 9.1%; Activity (PC-3 [20]): Active; Activity (PC-3 [21]): 33.56%; Activity (PC-3 [22]): Dose-dependent effect; Activity (PC-3 [23]): 7.3%; Activity (PC-3 [24]): 53.36%; Activity (PC-3 [25]): 55.52%; Activity (PC-3 [26]): 10.92%; viability at 0.5 µM (PC-3 [27]): 86.2%; Activity (PC-3 [28]): Active; IC50 (LNCaP): 8.48 µM; Activity (PC-3 [29]): Active; inhibition (PC-3 [30]): Active; Activity (PC-3 [31]): 0.5%; IC50 (MGC-803): 2.75 µM; Activity (PC-3 [32]): 35.77%; Activity (PC-3 [33]): Dose-dependent effect; Activity (PC-3 [34]): 10.7%; Activity (PC-3 [35]): Dose-dependent effect; Activity (PC-3 [36]): 11.7%; viability at 1 µM (PC-3 [37]): 76.7%; IC50 (GES1): 7.76 µM
